Reference: ChEMBL document CHEMBL1914453, “1,1-Diarylalkenes as anticancer agents: dual inhibitors of tubulin polymerization and phosphodiesterase 4” (Bioorg Med Chem, 2011)

How the values were obtained:
PBMC = experiment: Inhibition of LPS-induced TNFalpha production in human PBMC preincubated 1 hr prior to LPS stimulation measured after 18 to 20 hrs by ELISA; assay type: functional, cell-based
In short: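 PBMC were isolated by Ficoll-Hypaque density centrifugation and plated at 2 × 10⁵ cells in triplicate. Compounds in DMSO (0.25% final) were added 1 h before stimulation with LPS from S. abortus equi at 1 ng/ml. After 18–20 h at 37 °C in 5% CO₂, supernatant TNF-α was measured by ELISA. IC50 values are means of at least three determinations.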

Phosphodiesterase 4 = Phosphodiesterase 4 (Homo sapiens, UniProt P27815+Q08499+Q07343+Q08493); experiment: Inhibition of human PDE4 expressed in U937 cells using [3H]cAMP as substrate after 30 mins; settings: u-937
In short: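 PDE4 was purified from U937 human monocytic cells by gel filtration. Reactions ran in 50 mM Tris–HCl pH 7.5 with 5 mM MgCl₂, 1 µM cAMP and 10 nM [³H]-cAMP for 30 min at 30 °C. They were stopped by boiling, treated with snake venom (1 mg/ml) and separated on ion-exchange resin. Substrate consumption stayed below 15%. IC50 values are means of at least three determinations, with SEM.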

HCT-116 = experiment: Cytotoxicity against human HCT116 cells assessed as reduction of [3H]thymidine incorporation after 72 hrs by scintillation counting; assay type: functional, cell-based
In short: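 HCT-116 cells were seeded 24 h before compound and treated with serial dilutions in triplicate for 72 h at 37 °C. [³H]thymidine (1 µCi per well) was added for the last 6 h, and incorporation was read by scintillation counting. IC50 came from nonlinear sigmoidal regression (top 100%, bottom 0%, variable slope). Values are means of at least three independent determinations, with SEM from the individual IC50s.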

[1] = Inhibition of tubulin polymerization at 5 uM after 60 mins by spectrophotometry
[2] = Inhibition of tubulin polymerization at 10 uM after 60 mins by spectrophotometry
Plasma = experiment: Stability in human plasma assessed as formation of (E/Z)-3-(3-Ethoxy-4-methoxyphenyl)-3-(3-hydroxy-4- methoxyphenyl)acrylonitrile […] by LC-MS/MS analysis; assay type: ADME, cell-free; settings: 20 min

SMILES	IC50 (Phosphodiesterase 4) [nM]	inhibition [1] [%]	inhibition [2] [%]	Stability (Plasma)	IC50 (PBMC) [nM]	IC50 (HCT-116) [nM]
CCOc1cc(C(=CC#N)c2ccc(OC)c(O)c2)ccc1OC	91	–	–	–	44	15
C=C(c1cc(OC)cc(OC)c1)c1ccc(OC)c(O)c1	> 10000	–	–	–	3000	21
CCOc1cc(C(=C(F)F)c2ccc(OC)c(O)c2)ccc1OC	360	–	–	–	54	74
COc1cc(OC)cc(C(=Cc2ccccc2)c2ccc(OC)c(O)c2)c1	> 10000	–	–	–	> 10000	> 10000
CCOc1cc(C(=CC#N)c2ccc(OC)c(OC(=O)N(C)C)c2)ccc1OC	120	–	–	–	240	> 10000
CCOc1cc(C(=CC#N)c2ccc(S(C)(=O)=O)cc2)ccc1OC	200	–	–	–	130	> 10000
CCOc1cc(C(=CC#N)c2ccc(OC)c(OC(=O)[C@@H](N)C(C)C)c2)ccc1OC.Cl	120	–	–	Unstable	67	22
CCOc1cc(C(=CC#N)c2ccc(OC)c(F)c2)ccc1OC	70	–	–	–	31	130
CCOc1cc(C(=CC#N)c2ccc(NC)cc2)ccc1OC	41	–	–	–	140	55
CC=C(c1ccc(OC)c(N)c1)c1ccc(OC)c(OCC)c1	590	–	–	–	2800	110
COc1ccc(C(=CC#N)c2cc(OC)c(OC)c(OC)c2)cc1N	> 10000	–	–	–	200	1.8
COc1ccc(C(=CC#N)c2ccc(OC)c(OC)c2)cc1	190	–	–	–	350	24
CCOc1cc(C(=CC#N)c2ccc(OC)c(OCC)c2)ccc1OC	70	–	–	–	48	440
C=C(c1cc(OC)cc(OC)c1)c1ccc(OC)c(N)c1	> 10000	–	–	–	330	13
CCOc1cc(C(=CC#N)c2cccc(OC)c2)ccc1OC	110	–	–	–	230	450
C=C(c1ccc(OC)c(N)c1)c1ccc(OC)c(OCC)c1	680	–	–	–	380	38
CCOc1cc(C(=CC#N)c2ccc(N(C)C)cc2)ccc1OC	52	–	–	–	130	31
CCOc1cc(C(=CC#N)c2ccc(OC)c(C)c2)ccc1OC	82	–	–	–	100	87
COc1cc(OC)cc(C(=CC#N)c2ccccc2)c1	1900	–	–	–	2400	970
COc1ccc(/C=C\c2cc(OC)c(OC)c(OC)c2)cc1O [COMBRETASTATIN A4]	> 10000	88	–	–	11	0.74
C=C(c1ccc(OC)c(O)c1)c1ccc(OC)c(OCC)c1	380	–	–	–	29	36
CCOc1cc(C(=CC#N)c2ccc(OC)c(-n3cccc3)c2)ccc1OC	70	–	–	–	67	49
CCOc1cc(C(=CC#N)c2ccc(OC)c(OC(=O)[C@H](C)N)c2)ccc1OC.Cl	69	–	–	Unstable	57	17
CCOc1cc(C(=CC#N)c2ccc(OC)c(OC)c2)ccc1OC	83	–	–	–	180	200
CCOc1cc(C(=CC#N)c2ccc(OC)c(OC(=O)CN)c2)ccc1OC.Cl	49	–	–	Unstable	58	19
COc1cc(C(=CC#N)c2cc(OC)c(OC)c(OC)c2)cc(OC)c1OC	2400	–	–	–	870	> 10000

Now from value to compound, other results behind:

IC50 (Phosphodiesterase 4) [nM]	inhibition [1] [%]	inhibition [2] [%]	Stability (Plasma)	SMILES	IC50 (PBMC) [nM]	IC50 (HCT-116) [nM]
> 10000	–	–	–	COc1cc(OC)cc(C(=CC(=O)O)c2ccc(OC)c(OC)c2)c1	> 10000	> 10000
6700	–	–	–	COc1cc(OC)cc(C(=CC(N)=O)c2ccc(OC)c(OC)c2)c1	5500	> 10000
9800	76	–	–	COc1cc(OC)cc(C(=CC#N)c2ccc(OC)c(N)c2)c1	11	1.4
350	65	84	–	COc1cc(OC)cc(C(=CC#N)c2ccc(OC)c(OC)c2)c1	270	18
3600	–	–	–	COC=C(c1cc(OC)cc(OC)c1)c1ccc(OC)c(OC)c1	6300	> 10000
> 10000	46	74	–	COc1cc(OC)cc(C(=CC#N)c2ccc(OC)c(NC(C)=O)c2)c1	66	92
2200	–	–	–	C=C(c1cc(OC)cc(OC)c1)c1ccc(OC)c(OC)c1	4800	> 10000
1800	–	–	–	COc1ccc(C(=CC#N)c2cc(OC)c(OC)c(OC)c2)cc1OC	540	41
150	–	–	–	COc1cc(OC)cc(/C(=C\C#N)c2ccc(OC)c(OC)c2)c1	93	11
> 10000	–	–	–	COc1cc(OC)cc(C(=CCCN(C)C)c2ccc(OC)c(OC)c2)c1	> 10000	> 10000
3500	–	–	–	C#CC=C(c1cc(OC)cc(OC)c1)c1ccc(OC)c(OC)c1	7200	> 10000
730	–	–	–	COc1cc(OC)cc(/C(=C/C#N)c2ccc(OC)c(OC)c2)c1	650	110
3800	–	–	–	COc1ccc(C(=CC#N)c2cc(OC)cc(OC)c2)cc1	440	1.2
2000	–	–	–	CCC=C(c1cc(OC)cc(OC)c1)c1ccc(OC)c(OC)c1	> 10000	> 10000
310	–	–	–	COc1ccc(C(=CC#N)c2ccc(OC)c(OC)c2)cc1OC	600	140
160	–	–	–	COc1cccc(C(=CC#N)c2ccc(OC)c(OC)c2)c1	660	310
1300	–	–	–	COC(=O)C=C(c1cc(OC)cc(OC)c1)c1ccc(OC)c(OC)c1	5400	> 10000
140	–	–	–	COc1cc(OC)cc(C(=CC(C)=O)c2ccc(OC)c(OC)c2)c1	750	> 10000
3400	67	88	–	COc1cccc(C(=CC#N)c2cc(OC)cc(OC)c2)c1	290	15
2400	77	–	–	COc1cc(OC)cc(C(=CC#N)c2ccc(OC)c(O)c2)c1	1.2	2.5
1500	–	–	–	CC=C(c1cc(OC)cc(OC)c1)c1ccc(OC)c(OC)c1	2600	480
> 10000	–	–	–	CC=C(c1cc(OC)cc(OC)c1)c1ccc(OC)c(O)c1	150	30
